Tests used:
[1] = target: Protein kinase C gamma type (Rattus norvegicus) (UniProt P63319); assay: Inhibition of rat PKC gamma expressed in Sf9 cells at 10 uM; values are per cent of control
[2] = target: Cyclin-dependent kinase 1/cyclin B (Homo sapiens) (UniProt P06493+P14635+Q8WWL7+O95067); assay: Inhibition of human CDK1/cycB expressed in Sf9 cells at 10 uM; values are per cent of control
[3] = target: T1, Vascular endothelial growth factor receptor 2 (Homo sapiens, UniProt P35968); assay: Inhibition of human VEGFR2 expressed in Sf9 cells at 10 uM; values are per cent of control
[4] = target: T1, Vascular endothelial growth factor receptor 2; assay: Inhibition of human VEGFR2
[5] = target: Protein kinase C gamma type (Rattus norvegicus) (UniProt P63319); assay: Inhibition of rat PKC gamma expressed in Sf9 cells at 100 uM; conditions: values are per cent of control
Gallus gallus [6] = species: Gallus gallus; assay: Inhibition of vessel growth in chick embryo assay at 20 ug after 24 h; type: functional
In short: (§1)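 Chick embryo assay. White leghorn eggs incubated at 37.5 °C; window opened at 70 h after removing albumen. At 75 h, compound in DMSO stock was mixed into 2% agarose and given as 10 µL pellets, 15 per experiment, on the area vasculosa.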

[7] = target: Cyclin-dependent kinase 2/cyclin E (Homo sapiens) (UniProt P24864+P24941+O96020); assay: Inhibition of human CDK2/cycE expressed in Sf9 cells at 10uM; values are per cent of control
[8] = target: Angiopoietin-1 receptor (Homo sapiens) (UniProt Q02763); assay: Inhibition of human TIE2 expressed in Sf9 cells at 10 uM; conditions: values are per cent of control
In short: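 Sf9-expressed recombinant GST- or His-tagged kinase, affinity-purified. Substrates: Rb-CTF for CDK1/4/6, histone H1 for CDK2, poly(Glu,Tyr)4:1 for ERBB2/TIE2. Single replicate, 1% DMSO final, 80 min at 30 °C.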

Gallus gallus [9] = species: Gallus gallus; assay: Inhibition of vessel growth in chick embryo assay at 10 ug after 24 h; type: functional
In short: as §1

Tubulin = Tubulin (Sus scrofa, UniProt P02554+P02550); assay: Inhibition of tubulin polymerization in porcine brain
In short: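 Microtubule protein isolated from porcine brain, 1 mg/mL, polymerized 20 min at 37 °C in PIPES buffer with 10 mM GTP, pH 6.8. Turbidity followed at 360 nm; assembly compared with an effector-free control.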

Gallus gallus [10] = species: Gallus gallus; assay: Inhibition of vessel growth in chick embryo assay at 50 ug after 24 h; type: functional
In short: as §1

T1 sequence (P35968 whole entry): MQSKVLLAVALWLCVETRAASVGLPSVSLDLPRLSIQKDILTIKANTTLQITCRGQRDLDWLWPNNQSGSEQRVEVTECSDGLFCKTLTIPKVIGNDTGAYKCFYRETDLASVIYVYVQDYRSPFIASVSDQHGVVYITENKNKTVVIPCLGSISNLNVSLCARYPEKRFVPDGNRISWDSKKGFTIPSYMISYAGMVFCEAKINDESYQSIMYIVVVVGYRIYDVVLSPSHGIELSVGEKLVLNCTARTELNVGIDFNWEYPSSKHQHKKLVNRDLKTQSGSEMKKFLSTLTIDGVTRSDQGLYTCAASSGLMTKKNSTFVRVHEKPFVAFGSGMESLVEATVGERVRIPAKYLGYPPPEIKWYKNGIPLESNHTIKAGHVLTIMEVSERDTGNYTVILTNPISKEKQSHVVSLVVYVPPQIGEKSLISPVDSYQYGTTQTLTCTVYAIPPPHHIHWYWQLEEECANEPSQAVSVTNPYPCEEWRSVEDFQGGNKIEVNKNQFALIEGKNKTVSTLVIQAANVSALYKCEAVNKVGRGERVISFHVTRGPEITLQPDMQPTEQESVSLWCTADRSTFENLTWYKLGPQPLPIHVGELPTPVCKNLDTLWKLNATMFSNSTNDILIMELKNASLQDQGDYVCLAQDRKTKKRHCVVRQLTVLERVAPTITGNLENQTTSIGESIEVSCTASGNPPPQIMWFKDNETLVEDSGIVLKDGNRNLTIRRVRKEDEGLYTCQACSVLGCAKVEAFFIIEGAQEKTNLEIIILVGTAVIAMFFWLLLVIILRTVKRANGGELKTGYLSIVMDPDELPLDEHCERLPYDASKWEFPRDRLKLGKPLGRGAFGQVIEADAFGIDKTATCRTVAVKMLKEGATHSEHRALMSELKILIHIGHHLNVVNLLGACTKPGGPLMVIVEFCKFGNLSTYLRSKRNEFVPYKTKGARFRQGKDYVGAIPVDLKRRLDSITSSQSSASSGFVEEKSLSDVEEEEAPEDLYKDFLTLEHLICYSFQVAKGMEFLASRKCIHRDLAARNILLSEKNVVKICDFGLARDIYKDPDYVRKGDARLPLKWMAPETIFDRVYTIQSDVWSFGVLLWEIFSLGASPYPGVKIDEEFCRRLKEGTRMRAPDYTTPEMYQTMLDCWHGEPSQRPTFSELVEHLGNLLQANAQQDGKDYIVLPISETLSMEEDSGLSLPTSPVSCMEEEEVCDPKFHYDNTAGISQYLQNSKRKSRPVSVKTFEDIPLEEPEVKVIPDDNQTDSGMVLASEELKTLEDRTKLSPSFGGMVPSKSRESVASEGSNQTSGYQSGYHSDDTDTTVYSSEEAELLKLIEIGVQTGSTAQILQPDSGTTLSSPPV
Chain of Angiopoietin-1 receptor (Homo sapiens) (Q02763 whole entry): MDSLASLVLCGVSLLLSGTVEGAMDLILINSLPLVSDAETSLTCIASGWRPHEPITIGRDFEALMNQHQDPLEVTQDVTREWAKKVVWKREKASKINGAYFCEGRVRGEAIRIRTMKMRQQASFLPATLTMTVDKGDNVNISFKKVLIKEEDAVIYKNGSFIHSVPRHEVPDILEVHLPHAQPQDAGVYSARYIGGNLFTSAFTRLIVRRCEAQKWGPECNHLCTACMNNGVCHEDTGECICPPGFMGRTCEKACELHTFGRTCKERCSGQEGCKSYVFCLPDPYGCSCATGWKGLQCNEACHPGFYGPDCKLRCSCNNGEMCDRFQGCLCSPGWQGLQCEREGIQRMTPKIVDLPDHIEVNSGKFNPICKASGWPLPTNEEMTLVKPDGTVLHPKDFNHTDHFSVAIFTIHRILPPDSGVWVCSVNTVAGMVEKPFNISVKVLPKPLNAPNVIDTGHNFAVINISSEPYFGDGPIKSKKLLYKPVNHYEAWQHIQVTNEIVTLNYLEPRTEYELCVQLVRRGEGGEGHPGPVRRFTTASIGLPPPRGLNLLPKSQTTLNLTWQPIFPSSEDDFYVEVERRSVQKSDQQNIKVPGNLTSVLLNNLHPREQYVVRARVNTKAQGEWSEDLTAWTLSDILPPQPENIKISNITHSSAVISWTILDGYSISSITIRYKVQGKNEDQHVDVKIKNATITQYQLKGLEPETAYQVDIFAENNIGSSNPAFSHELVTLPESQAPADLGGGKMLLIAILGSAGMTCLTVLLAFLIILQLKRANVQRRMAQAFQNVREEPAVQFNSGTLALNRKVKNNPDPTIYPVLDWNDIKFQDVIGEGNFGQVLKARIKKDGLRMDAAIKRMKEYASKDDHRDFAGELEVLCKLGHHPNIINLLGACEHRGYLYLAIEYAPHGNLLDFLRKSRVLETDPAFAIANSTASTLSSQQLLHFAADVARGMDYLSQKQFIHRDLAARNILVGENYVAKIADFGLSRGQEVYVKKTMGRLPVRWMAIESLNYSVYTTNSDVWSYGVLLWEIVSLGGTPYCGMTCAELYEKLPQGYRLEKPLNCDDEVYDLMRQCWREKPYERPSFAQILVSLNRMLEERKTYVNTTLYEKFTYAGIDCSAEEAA

Row | Compound | residual activity [1] | residual activity [2] | residual activity [3] | IC50 [4] | residual activity [5] | Inhibition (Gallus gallus [6]) | residual activity [7] | residual activity [8] | Inhibition (Gallus gallus [9]) | IC50 (Tubulin) | Inhibition (Gallus gallus [10])
1 | COc1cc(C2=C(c3cc[nH]c3)C(=O)NC2=O)cc(OC)c1OC | 99% | 99% | 17% | 2.5 µM | 93% | 47.2% | 88% | 116% |  |  | 
2 | COc1ccc(C2=C(c3ccc(OC)cc3)C(=O)NC2=O)cc1 | 98% | 108% | 100% |  | 113% |  | 90% | 109% | 47.4% |  | 
3 | COc1ccc(C2=C(c3cc(OC)c(OC)c(OC)c3)C(=O)NC2=O)cc1O | 76% | 103% | 19% |  | 101% |  | 80% | 101% | 76.9% | 7.6 µM | 
4 | O=C1NC(=O)C(c2ccccc2)=C1c1ccccc1 | 89% | 100% | 81% |  | 105% |  | 79% | 99% |  |  | 11.3%
5 | COc1ccc(C2=C(c3ccccc3)C(=O)NC2=O)cc1OC | 93% | 99% | 86% |  | 96% |  | 87% | 100% |  |  | 2.8%
6 | COc1ccc(C2=C(c3cc(OC)c(OC)c(OC)c3)C(=O)NC2=O)cc1 | 88% | 100% | 45% |  | 109% |  | 83% | 108% | 27.3% |  | 
7 | COc1ccc(C2=C(c3ccccc3)C(=O)NC2=O)cc1 | 89% | 87% | 94% |  | 117% |  | 87% | 101% |  |  | 16.4%
8 | COc1cc(C2=C(c3ccccc3)C(=O)NC2=O)cc(OC)c1OC | 83% | 102% | 55% |  | 103% |  | 76% | 103% |  |  | 32.2%

Source: ChEMBL document CHEMBL1149451, “Design, synthesis, and biological evaluation of 3,4-diarylmaleimides as angiogenesis inhibitors” (J Med Chem, 2006)
